These results are taken from publication PMC10704080 (Journal of Advanced Research, 2023).

The nature of data set [1]: Cytotoxicity in HEK293 cells. Type of data set: cell-based. As to conditions: human. The gist of the method:
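HEK293 cells (ATCC CRL-1573) counted by haemocytometer and seeded at 5000 cells/well into compound-containing plates in DMEM plus 10% FBS. Incubated 20 h at 37 °C, 5% CO2. Resazurin added (25 μg/mL final) for a further 3 h, then fluorescence read at ex 530/em 590 nm. Percent inhibition calculated against media-only and untreated-cell controls. CC50 fitted from dose-response curves with variable bottom, top and slope.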

Data set [2] deals with human red blood cells (RBC). In words: Haemolytic activity in human red blood cells. It counts as cell-based. As to conditions: 1 h, 37 °C. The gist of the method: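 Human whole blood washed three times with 3 volumes of 0.9% NaCl, counted by haemocytometer, and resuspended in saline. Cells added to compound-containing plates, shaken 10 min, then incubated 1 h at 37 °C. Plates centrifuged at 1000 × g for 10 min to pellet cells and debris. Haemolysis read as supernatant absorbance at 405 nm.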

Each structure is given as a SMILES string.

In the case of `O=C(CCCCCCCCCC[P+](c1ccccc1)(c1ccccc1)c1ccccc1)Nc1ccc(O)c(O)c1` [Compound 11e, (11-((3,4-dihydroxyphenyl)amino)-11-oxoundecyl)triphenylphosphonium bromide], the CC50 at 20 h in data set [1] turned out to be 22.4 µg/mL.

For `CC[C@H](C)[C@H](NC(=O)CN)C(=O)NCC(=O)N[C@@H](C)C(=O)N[C@H](C(=O)N[C@@H](CC(C)C)C(=O)N[C@@H](CCCCN)C(=O)N[C@H](C(=O)N[C@@H](CC(C)C)C(=O)N[C@H](C(=O)N[C@H](C(=O)NCC(=O)N[C@@H](CC(C)C)C(=O)N1CCC[C@H]1C(=O)N[C@@H](C)C(=O)N[C@@H](CC(C)C)C(=O)N[C@H](C(=O)N[C@@H](CO)C(=O)N[C@@H](Cc1c[nH]c2ccccc12)C(=O)N[C@H](C(=O)N[C@@H](CCCCN)C(=O)N[C@@H](CCCNC(=N)N)C(=O)N[C@@H](CCCCN)C(=O)N[C@@H](CCCNC(=N)N)C(=O)N[C@@H](CCC(N)=O)C(=O)N[C@@H](CCC(N)=O)C(N)=O)[C@@H](C)CC)[C@@H](C)CC)[C@@H](C)O)[C@@H](C)O)C(C)C)C(C)C` [Mellitin, melittin], the “RBC (HC10), concentration at 10% haemolytic activity” value in data set [2] worked out at 2.7 µg/mL.
